Results taken from PMC7555381 (International Journal of Nanomedicine, 2020).

How the values were obtained:
[1] = test system: Madin–Darby Canine Kidney (MDCK) cells; assay: In vitro cytotoxicity; format: cell-based; conditions: 12 h
Outline: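 MDCK cells seeded at 5×10³ cells/well in DMEM with 10% FBS and 1% penicillin/streptomycin, then held 24 h at 37°C. Treated with test formulations diluted in DMEM at 1, 10, 25, 50, 100, 250 and 500 µg/mL drug equivalent, with matching excipient-only controls, for 12 h. WST-8 was added for 2 h and absorbance read at 450 nm. Viability is expressed relative to untreated cells.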

In vitro drug release = format: physicochemical; conditions: 37°C, 100 rpm
Outline: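 Drug release from the formulation and from free drug was tested in 900 mL of 0.1 N HCl (pH 1.2) or phosphate buffer (pH 6.8). USP apparatus I (basket) was run at 100 rpm and 37±0.2°C. Results are given as cumulative percentage released over time.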

[2] = test system: CT26 (murine colon cancer) tumor; assay: In vivo tumor growth inhibition in CT26 tumor-bearing mice; parameters: species or system BALB/c mice
Outline: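 Female BALB/c mice, 6 weeks old, received 1×10⁶ CT26 cells in PBS in the right dorsal flank. At 70–100 mm³, mice were randomised to seven groups of 14: untreated; IV drug 3.3 or 10 mg/kg once biweekly; oral aqueous drug 10 mg/kg daily; oral formulation at 2.5, 10 or 20 mg/kg equivalent daily, for 21 days. Mice were fasted 4 h before and 2 h after dosing. Caliper volume (width²×length×0.52) was recorded every 3 days. Day-21 tumors were weighed and stained for CD31, PCNA and TUNEL.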

[3] = test system: HCT116 (human colon cancer) tumor; assay: In vivo tumor growth inhibition in HCT116 tumor-bearing mice; parameters: species or system BALB/c nude mice
Outline: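 Female BALB/c nude mice, 6 weeks old, received 1×10⁷ HCT116 cells in PBS in the right dorsal flank. At 70–100 mm³, mice were randomised to the same seven arms: untreated; IV drug 3.3 or 10 mg/kg biweekly; oral aqueous drug 10 mg/kg daily; oral formulation at 2.5, 10 or 20 mg/kg daily, for 21 days. Mice were fasted 4 h before and 2 h after dosing. Caliper volume (width²×length×0.52) was recorded every 3 days, and tumors were weighed at day 21.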

[4] = CT26, once-biweekly IV 10 mg/kg OP, 21 days
[5] = HCT116 tumors, day 21, groups OP-IV (10), ODSF (10), ODSF (20)

## O=C1[O][Pt]2([NH][C@@H]3CCCC[C@H]3[NH]2)[O]C1=O (relative stereo) [OP, cis-[(1R,2R)-1,2-cyclohexanediamine-N,N’] [oxalato(2)-O,O´] platinum]
[1]; 250 µg/mL
  Cell viability: 74.8±6.82%
[1]; 500 µg/mL
  Cell viability: 55.3±7.79%
[1]
  Concentrations at which cytotoxicity was demonstrated: higher than 100 µg/mL
In vitro drug release; pH 1.2 (0.1 N HCl), at 60 min
  Cumulative drug release: exceeded 90%
In vitro drug release; pH 6.8 phosphate buffer, at 120 min
  Cumulative drug release: exceeded 90%
[2]; CT26, once-biweekly IV 3.3 mg/kg OP, 21 days
  Inhibition of tumor growth rate compared to the control group: 40.0%
[2]; [4]
  Tumor suppression compared to the OP-S (10) group: 53.3%
  Tumor suppression compared to the control group: 70.2%
[2]; CT26, once-biweekly IV 10 mg/kg OP, day 21
  Reduction of isolated tumor mass compared to the controls: 71.7%
[2]; CT26 tumors, day 21, groups ODSF (10), ODSF (20), OP-IV (10)
  TUNEL-positive cells (apoptosis) compared to the controls: significant increases in the number of TUNEL-positive cells
[2]; CT26 tumors, day 21, groups OP-IV (3.3), OP-S (10), ODSF (10), ODSF (20)
  CD31-positive microvessels (immunohistochemistry): greater numbers of microvessels
[2]; CT26 tumors, day 21, groups OP-S, OP-IV (10), ODSF (10), ODSF (20), listed as OP-S
  Numbers of PCNA-positive cells (proliferation): significantly higher
[3]; HCT116, once-biweekly IV 3.3 mg/kg OP
  Reduction in tumor volume compared to controls: 33.5%
[3]; [5]
  Numbers of CD31-positive microvessels compared to the control and OP-S (10) groups: marked reductions
  Numbers of PCNA-positive proliferating cells compared to the control and OP-S (10) groups: marked reductions
  TUNEL-positive apoptotic cells compared to the control and OP-S (10) groups: significantly greater numbers of TUNEL-positive apoptotic cells
